# Key:
# [1] = molecular target: Cathepsin B (Bos taurus, UniProt P07688); test: Inhibition of alpha-keto esters towards cathepsin B at pH 5.2
# Procedure, shortened: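 Bovine cathepsin B in 20 mM sodium acetate pH 5.2, 0.5 mM dithiothreitol, 2% DMSO. Substrate Bz-Phe-Val-Arg-p-nitroanilide; p-nitroaniline release followed at 405 nm. Ki reported.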
# [2] = molecular target: Calpain 1 (Homo sapiens, UniProt P07384); test: Inhibitory activity of alpha-keto esters towards calpain 1 at pH 8.0.; assay type: protein-complex assay
# Procedure, shortened: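 Calpain I purified from human erythrocytes; calpain II from rabbit muscle. Buffer: 25 mM Tris pH 8.0, 1 mM β-mercaptoethanol, 10 mM CaCl2, up to 5% DMSO. Substrate: Suc-Leu-Tyr-AMC at 1–3 mM, 70 nM final enzyme, started with enzyme. AMC fluorescence read at ex 380 / em 460 nm. Initial rates taken at 30–60 s at room temperature, with five or more inhibitor levels and two substrate levels. Ki from Dixon plots, triplicates.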
# [3] = species: Rattus norvegicus; test: Inhibitory potency against rat platelet membrane permeability at pH 7.35; assay type: functional
# Procedure, shortened: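 Rat platelets from cardiac-puncture blood (citrate-EDTA), gel-filtered in HEPES-Tyrode's pH 7.35, at 10^7/mL. Preincubated 5 min at room temperature with inhibitor from DMSO stocks (2% DMSO), then given 1 μM A23187 plus 2 mM Ca for 5 min. Pellets run on SDS-PAGE and western blotted for spectrin. Densitometry of the 150/155-kDa breakdown doublet gives IC50.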
# [4] = molecular target: T1, Papain (Carica papaya, UniProt P00784); test: Inhibitory activity of alpha-ketoesters towards papain at pH 6.0
# T1 sequence (P00784 whole entry): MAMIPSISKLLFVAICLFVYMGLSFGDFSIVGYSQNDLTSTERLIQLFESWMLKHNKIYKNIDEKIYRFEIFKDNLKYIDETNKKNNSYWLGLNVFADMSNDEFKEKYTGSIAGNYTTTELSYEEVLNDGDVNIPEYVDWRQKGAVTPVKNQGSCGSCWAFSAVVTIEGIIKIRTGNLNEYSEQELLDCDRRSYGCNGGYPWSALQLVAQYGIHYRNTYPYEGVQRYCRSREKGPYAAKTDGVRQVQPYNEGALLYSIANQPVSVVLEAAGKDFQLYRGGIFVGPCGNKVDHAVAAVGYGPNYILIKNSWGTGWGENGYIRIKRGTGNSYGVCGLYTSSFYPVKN
# Procedure, shortened: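 Papain in 100 mM K3PO4, 1 mM EDTA, 2.5 mM cysteine, pH 6.0, 2% DMSO. Substrate Bz-Arg-p-nitroanilide; p-nitroaniline release read at 405 nm. Ki reported.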
# Chain of Calpain 1 (P04632 whole entry): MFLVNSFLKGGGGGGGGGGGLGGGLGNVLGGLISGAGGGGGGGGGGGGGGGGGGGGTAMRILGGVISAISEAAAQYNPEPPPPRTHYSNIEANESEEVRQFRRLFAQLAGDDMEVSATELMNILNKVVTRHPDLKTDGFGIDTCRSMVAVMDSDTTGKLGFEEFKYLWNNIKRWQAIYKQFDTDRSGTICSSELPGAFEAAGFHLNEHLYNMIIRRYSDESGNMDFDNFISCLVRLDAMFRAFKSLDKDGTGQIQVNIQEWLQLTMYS
# Chain of Calpain 1 (P07384 whole entry): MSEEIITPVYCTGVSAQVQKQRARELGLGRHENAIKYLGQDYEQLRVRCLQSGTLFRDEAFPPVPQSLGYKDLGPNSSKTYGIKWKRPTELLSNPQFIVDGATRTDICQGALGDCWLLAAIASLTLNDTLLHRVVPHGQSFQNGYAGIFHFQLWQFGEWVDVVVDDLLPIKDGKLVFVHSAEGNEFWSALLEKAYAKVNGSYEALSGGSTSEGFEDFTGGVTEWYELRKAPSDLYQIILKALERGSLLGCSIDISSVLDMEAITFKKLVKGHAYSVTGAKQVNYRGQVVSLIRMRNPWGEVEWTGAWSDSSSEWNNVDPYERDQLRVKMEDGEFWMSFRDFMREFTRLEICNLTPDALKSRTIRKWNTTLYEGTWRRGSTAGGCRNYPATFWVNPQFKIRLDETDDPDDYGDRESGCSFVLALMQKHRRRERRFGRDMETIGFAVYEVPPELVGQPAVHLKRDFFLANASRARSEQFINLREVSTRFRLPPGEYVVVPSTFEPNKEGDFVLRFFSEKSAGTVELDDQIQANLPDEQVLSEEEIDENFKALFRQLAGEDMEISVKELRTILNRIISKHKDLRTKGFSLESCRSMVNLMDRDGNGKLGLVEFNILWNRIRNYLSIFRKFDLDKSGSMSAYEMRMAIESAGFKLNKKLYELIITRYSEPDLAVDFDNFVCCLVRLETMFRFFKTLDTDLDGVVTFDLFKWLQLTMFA
smiles,measurement,setting,value
CCOC(=O)C(=O)C(CC)NC(=O)C(CC(C)C)NC(=O)CCCCc1ccccc1 (stereo unspecified),Ki,[1],7.5 µM
CCC(NC(=O)C(CC(C)C)NC(=O)OCc1ccccc1)C(=O)C(=O)NCCCCc1ccccc1 (stereo unspecified),Ki,[1],1.2 µM
same,Ki,[2],0.32 µM
CCC(NC(=O)C(CC(C)C)NC(=O)OCc1ccccc1)C(=O)C(=O)NCC(C)C (stereo unspecified),IC50,[3],28 µM
same,Ki,[1],4 µM
same,Ki,[2],4 µM
CCOC(=O)C(=O)C(CC)NC(=O)C(CC(C)C)NS(=O)(=O)c1ccc2ccccc2c1 (stereo unspecified),Ki,[1],19 µM
CCCCCCCCCCNC(=O)C(=O)C(CC)NC(=O)C(CC(C)C)NC(=O)OCc1ccccc1 (stereo unspecified),Ki,[1],5 µM
CCC(NC(=O)C(CC(C)C)NC(=O)OCc1ccccc1)C(=O)C(=O)NCC(C)c1ccccc1 (stereo unspecified),IC50,[3],27 µM
same,Ki,[2],0.32 µM
CCOC(=O)C(=O)C(CC)NC(=O)C(CC(C)C)NC(=O)OCC(C)C (stereo unspecified),IC50,[3],> 300 µM
same,Ki,[1],0.4 µM
CCCCC(NC(=O)C(CC(C)C)NC(=O)OCc1ccccc1)C(=O)C(=O)OCC (stereo unspecified),Ki,[4],190 µM
same,IC50,[3],150 µM
same,Ki,[1],20 µM
same,Ki,[2],7 µM
CCCCCCCNC(=O)C(=O)C(CC)NC(=O)C(CC(C)C)NC(=O)OCc1ccccc1 (stereo unspecified),Ki,[1],14 µM
same,Ki,[2],0.096 µM
CCC(C)NC(=O)C(=O)C(CC)NC(=O)C(CC(C)C)NC(=O)OCc1ccccc1 (stereo unspecified),Ki,[1],0.5 µM
same,Ki,[2],2 µM
CCCNC(=O)C(=O)C(Cc1ccccc1)NC(=O)C(CC(C)C)NC(=O)OCc1ccccc1 (stereo unspecified),IC50,[3],31 µM
same,Ki,[1],3 µM
same,Ki,[2],15 µM
COC(=O)C(=O)C(Cc1ccccc1)NC(=O)C(CC(C)C)NC(=O)OCc1ccccc1 (stereo unspecified),Ki,[1],> 100 µM
CC(C)CC(NC(=O)OCc1ccccc1)C(=O)NC(Cc1ccccc1)C(=O)C(N)=O (stereo unspecified),Ki,[1],32 µM
same,Ki,[2],1 µM
CCCNC(=O)C(=O)C(CC)NC(=O)C(CC(C)C)NC(=O)OCc1ccccc1 (stereo unspecified),IC50,[3],70 µM
same,Ki,[1],8 µM
CCCC(NC(=O)C(CC(C)C)NC(=O)OCc1ccccc1)C(=O)C(=O)NCC (stereo unspecified),IC50,[3],40 µM
same,Ki,[1],3.3 µM
same,Ki,[2],0.21 µM
CC(C)CC(NC(=O)OCc1ccccc1)C(=O)NC(Cc1ccccc1)C(=O)C(=O)O (stereo unspecified),Ki,[4],7 µM
same,IC50,[3],100 µM
same,Ki,[1],4.5 µM
same,Ki,[2],0.0085 µM
CCN(CC)C(=O)C(=O)C(Cc1ccccc1)NC(=O)C(CC(C)C)NC(=O)OCc1ccccc1 (stereo unspecified),Ki,[2],76 µM
CCOC(=O)C(=O)C(Cc1ccc(Cl)cc1)NC(=O)C(CC(C)C)NC(=O)OCc1ccccc1 (stereo unspecified),Ki,[4],150 µM
same,Ki,[1],50 µM
same,Ki,[2],< 4 µM
CCOC(=O)C(=O)C(CCSC)NC(=O)C(CC(C)C)NC(=O)OCc1ccccc1 (stereo unspecified),Ki,[4],140 µM
same,Ki,[1],55 µM
same,Ki,[2],1 µM
CCCCOC(=O)C(=O)C(Cc1ccccc1)NC(=O)C(CC(C)C)NC(=O)OCc1ccccc1 (stereo unspecified),Ki,[4],15 µM
same,Ki,[1],15 µM
same,Ki,[2],5 µM
CCC(NC(=O)C(CC(C)C)NC(=O)OCc1ccccc1)C(=O)C(=O)OC (stereo unspecified),IC50,[3],280 µM
same,Ki,[1],17 µM
CCOC(=O)C(=O)C(CC)NC(=O)C(CC(C)C)NC(=O)C(c1ccccc1)c1ccccc1 (stereo unspecified),IC50,[3],> 100 µM
same,Ki,[2],0.1 µM
CCOC(=O)C(=O)C(CC)NC(=O)C(CC(C)C)NC(=O)CCc1ccccc1 (stereo unspecified),IC50,[3],20 µM
same,Ki,[1],23 µM
same,Ki,[2],40 µM
CCCC(NC(=O)C(CC(C)C)NC(=O)OCc1ccccc1)C(=O)C(N)=O (stereo unspecified),Ki,[2],0.069 µM
CCC(NC(=O)C(CC(C)C)NC(=O)OCc1ccccc1)C(=O)C(=O)NCC1CCCCC1 (stereo unspecified),IC50,[3],66 µM
same,Ki,[2],0.68 µM
CCOC(=O)C(=O)C(CC)NC(=O)C(CC(C)C)NC(=O)OCc1ccccc1 (stereo unspecified),Ki,[4],220 µM
same,IC50,[3],300 µM
same,Ki,[1],30 µM
same,Ki,[2],4.5 µM
CCOC(=O)C(=O)C(CC)NC(=O)C(CC(C)C)NC(=O)CCCc1ccccc1 (stereo unspecified),IC50,[3],20 µM
same,Ki,[1],23 µM
CCC(NC(=O)C(CC(C)C)NC(=O)OCc1ccccc1)C(=O)C(=O)NCCCc1ccccc1 (stereo unspecified),IC50,[3],100 µM
same,Ki,[1],0.2 µM
same,Ki,[2],0.8 µM
CCC(=O)C(=O)[C@H](CC)NC(=O)[C@H](CC(C)C)NC(=O)[C@H](CC(C)C)NC(=O)OCc1ccccc1,IC50,[3],40 µM
same,Ki,[1],22 µM
same,Ki,[2],1.8 µM
CCOC(=O)C(=O)[C@H](Cc1ccccc1)NC(=O)[C@H](CC(C)C)NC(=O)[C@H](CC(C)C)NC(=O)OCc1ccccc1,Ki,[4],15 µM
same,Ki,[1],42 µM
same,Ki,[2],1.4 µM
CCOC(=O)C(=O)[C@H](CC)NC(=O)[C@H](CC(C)C)NC(=O)[C@H](CC(C)C)NS(=O)(=O)c1ccc(C)cc1,IC50,[3],30 µM
same,Ki,[1],69 µM
same,Ki,[2],33 µM
CCOC(=O)C(=O)[C@H](CC)NC(=O)[C@H](CC(C)C)NC(=O)[C@H](CC(C)C)NS(=O)(=O)c1ccc2ccccc2c1,IC50,[3],100 µM
same,Ki,[1],25 µM
same,Ki,[2],16 µM
CCOC(=O)C(=O)[C@H](CC)NC(=O)[C@H](CC(C)C)NC(=O)[C@H](CC(C)C)NC(=O)c1ccc2ccccc2c1,IC50,[3],78 µM
same,Ki,[2],1.3 µM
CC(C)CC(NC(=O)OCc1ccccc1)C(=O)NC(Cc1ccccc1)C(=O)C(=O)OCc1ccccc1 (stereo unspecified),Ki,[4],45 µM
same,Ki,[1],45 µM
same,Ki,[2],3.4 µM
CCCCCCCCNC(=O)C(=O)C(CC)NC(=O)C(CC(C)C)NC(=O)OCc1ccccc1 (stereo unspecified),IC50,[3],200 µM
same,Ki,[1],2.6 µM
same,Ki,[2],0.32 µM
CCC(NC(=O)C(CC(C)C)NC(=O)OCc1ccccc1)C(=O)C(=O)NCC(c1ccccc1)c1ccccc1 (stereo unspecified),Ki,[1],3 µM
same,Ki,[2],0.16 µM
CCC(NC(=O)C(CC(C)C)NC(=O)OCc1ccccc1)C(=O)C(=O)N(CC)CC (stereo unspecified),Ki,[1],270 µM
CCCCCCCCCNC(=O)C(=O)C(CC)NC(=O)C(CC(C)C)NC(=O)OCc1ccccc1 (stereo unspecified),Ki,[1],150 µM
same,Ki,[2],0.12 µM
CCOC(=O)C(=O)C(CC)NC(=O)C(CC(C)C)NC(=O)C(CC)Oc1ccccc1 (stereo unspecified),IC50,[3],22 µM
same,Ki,[1],14 µM
same,Ki,[2],20 µM
CCOC(=O)C(=O)C(CC)NC(=O)C(CC(C)C)NC(=O)CCC(C)Cc1ccccc1 (stereo unspecified),Ki,[1],24 µM
CCCCOC(=O)C(=O)C(CC)NC(=O)C(CC(C)C)NC(=O)OCc1ccccc1 (stereo unspecified),Ki,[4],10 µM
same,IC50,[3],28 µM
same,Ki,[1],4 µM
same,Ki,[2],1.8 µM
CCC(NC(=O)C(CC(C)C)NC(=O)OCc1ccccc1)C(=O)C(=O)N(CC)Cc1ccccc1 (stereo unspecified),Ki,[1],> 400 µM
CCOC(=O)C(=O)C(Cc1ccccc1)NC(=O)C(CC(C)C)NC(=O)OCc1ccccc1 (stereo unspecified),Ki,[4],75 µM
same,IC50,[3],200 µM
same,Ki,[1],340 µM
same,Ki,[2],1.8 µM
CC(C)CC(NC(=O)OCc1ccccc1)C(=O)NC(Cc1ccccc1)C(=O)C(=O)NCc1ccccc1 (stereo unspecified),IC50,[3],> 300 µM
same,Ki,[1],4.6 µM
CCC(NC(=O)C(CC(C)C)NC(=O)OCc1ccccc1)C(=O)C(=O)N(Cc1ccccc1)Cc1ccccc1 (stereo unspecified),Ki,[1],31 µM
same,Ki,[2],> 5 µM
CCCCNC(=O)C(=O)C(Cc1ccccc1)NC(=O)C(CC(C)C)NC(=O)OCc1ccccc1 (stereo unspecified),IC50,[3],38 µM
same,Ki,[1],3 µM
same,Ki,[2],0.5 µM
CC(C)CNC(=O)C(=O)C(Cc1ccccc1)NC(=O)C(CC(C)C)NC(=O)OCc1ccccc1 (stereo unspecified),IC50,[3],22 µM
same,Ki,[1],4 µM
same,Ki,[2],0.08 µM
CCCCNC(=O)C(=O)C(CC)NC(=O)C(CC(C)C)NC(=O)OCc1ccccc1 (stereo unspecified),Ki,[4],93 µM
same,IC50,[3],35 µM
same,Ki,[1],13 µM
same,Ki,[2],0.2 µM

# Source: ChEMBL document CHEMBL1126888, “Peptide alpha-keto ester, alpha-keto amide, and alpha-keto acid inhibitors of calpains and other cysteine proteases” (J Med Chem, 1993)
